≈ marks a conversion by molar mass, not a printed value. Where “and” joins values, the source holds several entries; their conditions need not be identical. Equal values may be shown once.
Columns and labels:
[1] = species on record: Mus musculus; assay: Minimal inhibitory concentration required to cause a microscopic detectable alteration of C3H/3T3 embryo murine fibroblast cell morphology; type: functional
Outline: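 Uninfected C3H/3T3 murine embryo fibroblast cultures were exposed to test compound and checked microscopically for changes in cell morphology. The MIC is the concentration causing a microscopically detectable alteration of morphology.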

[2] = test system: L1210; assay: Inhibitory concentration of compound against proliferation of murine lukemia cells L1210 was determined; type: functional, cell-based; details: Mus musculus
Outline: (§1)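 (5–7.5) × 10^4 cells per well were incubated with test compound at 37 °C in a humidified CO2 atmosphere. L1210 murine leukemia cells grew for 48 h, and CEM and Molt4/clone 8 human lymphocytes grew for 72 h. Cells were then counted with a Coulter counter. IC50 is the concentration inhibiting proliferation by 50%.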

[3] = species on record: Mus musculus; assay: Effective concentration of compound required to protect C3H/3T3 embryo murine fibroblasts against the MSV induced transformation; type: functional, organism-based
Outline: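 Monolayer murine embryo fibroblast C3H/3T3 cultures were infected with Moloney murine sarcoma virus at 75 focus-forming units and cultured with test compound. Transformation was examined microscopically on day 6 postinfection. EC50 is the concentration protecting cells against MSV-induced transformation by 50%.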

[4] = test system: Human immunodeficiency virus 2; assay: Concentration required to protect human T-lymphocytic cells against the cytopathogenicity of HIV-2; type: functional, organism-based
[5] = test system: CCRF-CEM; assay: Inhibitory concentration against proliferation of human T-lymphocytic (CEM) cells; type: functional, cell-based; outline: as §1
[6] = test system: Human immunodeficiency virus 1; assay: Effective concentration of compound required to protect human T-lymphocytic cells against the cytopathogenicity of HIV-1; type: functional, organism-based
[7] = test system: MOLT-4; assay: Inhibitory concentration of compound against proliferation of human T-lymphocytic cells MOLT-4/C8 was determined; type: functional, cell-based; outline: as §1

CNC(CC(C)C)C(=O)NC1C(=O)NC(CC(N)=O)C(=O)NC2C(=O)NC3C(=O)NC(C(=O)N[C@@H](C(=O)O)c4cc(O)c(CN5CCN(Cc6ccc(-c7ccccc7)cc6)CC5)c(O)c4-c4cc3ccc4O)C(O)c3ccc(cc3)Oc3cc2cc(c3O)Oc2ccc(cc2Cl)C1O (stereo partly specified)
MIC [1]: > 100 µM
IC50 [2]: 250 µM
EC50 ([3]; Mus musculus, C3H/3T3): 13 µM
EC50 ([4]; Human immunodeficiency virus 2): 12 µM
IC50 ([5]; Homo sapiens, CCRF-CEM): > 500 µM
EC50 ([6]; Human immunodeficiency virus 1): 5.5 µM
IC50 [7]: > 500 µM

NC1C(=O)NC2Cc3ccc(c(Cl)c3)Oc3cc4cc(c3O)Oc3ccc(cc3Cl)C(O)C3NC(=O)C(NC(=O)C4NC(=O)C(NC2=O)c2cc(O)cc(c2)Oc2cc1ccc2O)c1ccc(O)c(c1)-c1c(O)cc(O)cc1[C@H](C(=O)O)NC3=O (stereo partly specified)
MIC [1]: > 100 µM
IC50 [2]: > 500 µM
EC50 ([3]; Mus musculus, C3H/3T3): 25 µM
EC50 ([4]; Human immunodeficiency virus 2): 20 µM
IC50 ([5]; Homo sapiens, CCRF-CEM): > 500 µM
EC50 ([6]; Human immunodeficiency virus 1): 17 µM
IC50 [7]: > 500 µM

CN[C@H](CC(C)C)C(=O)N[C@H]1C(=O)N[C@@H](CC(N)=O)C(=O)N[C@H]2C(=O)N[C@H]3C(=O)N[C@H](C(=O)N[C@H](C(=O)O)c4cc(O)cc(O)c4-c4cc3ccc4O)[C@H](O[C@H]3C[C@](C)(N)[C@@H](O)[C@H](C)O3)c3ccc(cc3)Oc3cc2cc(c3O[C@@H]2O[C@H](CO)[C@@H](O)[C@H](O)[C@H]2O[C@H]2C[C@](C)(N)[C@@H](O)[C@H](C)O2)Oc2ccc(cc2Cl)[C@H]1O
MIC [1]: > 100 µM
IC50 [2]: > 500 µM
EC50 ([3]; Mus musculus, C3H/3T3): > 100 µM
EC50 ([4]; Human immunodeficiency virus 2): > 250 µM
IC50 ([5]; Homo sapiens, CCRF-CEM): > 500 µM
EC50 ([6]; Human immunodeficiency virus 1): > 250 µM
IC50 [7]: > 500 µM

CCCCc1ccc(CN2CCN(Cc3c(O)cc4c(c3O)-c3cc(ccc3O)C3NC(=O)C5NC(=O)C6NC(=O)C(Cc7ccc(c(Cl)c7)Oc7cc5cc(c7O)Oc5ccc(cc5Cl)C(O)C(NC3=O)C(=O)N[C@H]4C(=O)NCCCN(C)C)NC(=O)C(N)c3ccc(O)c(c3)Oc3cc(O)cc6c3)CC2)cc1 (stereo partly specified)
MIC [1]: 20 µM (≈ 30.5 µg/mL)
IC50 [2]: 29 µM
EC50 [3]: 3.5 µM
EC50 ([3]; Mus musculus, C3H/3T3): 2.4 µM
EC50 [4]: 5 µM and 13 µM
IC50 ([5]; Homo sapiens, CCRF-CEM): > 500 µM
IC50 ([5]; ccrf-cem): > 250 µM
EC50 [6]: 4 µM
EC50 ([6]; Human immunodeficiency virus 1): 3 µM
IC50 [7]: 108 µM

CCCCc1ccc(CNC2C(Oc3c4cc5cc3Oc3ccc(cc3Cl)C(O)C3NC(=O)C(NC(=O)C5NC(=O)C5NC(=O)C(Cc6ccc(cc6)O4)NC(=O)C(NC)c4ccc(O)c(c4)Oc4cc(O)c(Cl)c5c4)c4ccc(O)c(c4)-c4c(O)cc(O)cc4[C@H](C(=O)NCCCN(C)C)NC3=O)OC(C(=O)NCCCN(C)C)C(O)C2O)cc1 (stereo partly specified)
MIC [1]: > 100 µM
IC50 [2]: 36 µM
EC50 ([3]; Mus musculus, C3H/3T3): > 20 µM
EC50 ([4]; Human immunodeficiency virus 2): > 50 µM
IC50 ([5]; Homo sapiens, CCRF-CEM): > 250 µM
EC50 ([6]; Human immunodeficiency virus 1): 12 µM
IC50 [7]: 66 µM

NCCCCCCCCCCNC(=O)[C@@H]1NC(=O)C2NC(=O)C(NC(=O)C3NC(=O)C4NC(=O)C(Cc5ccc(c(Cl)c5)Oc5cc3cc(c5O)Oc3ccc(cc3Cl)C2O)NC(=O)C(N)c2ccc(O)c(c2)Oc2cc(O)cc4c2)c2ccc(O)c(c2)-c2c(O)cc(O)cc21 (stereo partly specified)
MIC [1]: 20 µM (≈ 27.1 µg/mL)
IC50 [2]: 500 µM
EC50 ([3]; Mus musculus, C3H/3T3): > 4 µM
EC50 ([4]; Human immunodeficiency virus 2): 12 µM
IC50 ([5]; Homo sapiens, CCRF-CEM): 402 µM
EC50 ([6]; Human immunodeficiency virus 1): 6.5 µM
IC50 [7]: 225 µM

NC1C(=O)NC2Cc3ccc(c(Cl)c3)Oc3cc4cc(c3O)Oc3ccc(cc3Cl)C(O)C3NC(=O)C(NC(=O)C4NC(=O)C(NC2=O)c2cc(O)cc(c2)Oc2cc1ccc2O)c1ccc(O)c(c1)-c1c(cc(O)c(CNC2C4CC5CC(C4)CC2C5)c1O)[C@H](C(=O)NC1C2CC4CC(C2)CC1C4)NC3=O (stereo partly specified)
MIC [1]: > 20 µM
IC50 [2]: 202 µM
EC50 ([3]; Mus musculus, C3H/3T3): 2 µM
EC50 ([4]; Human immunodeficiency virus 2): 3.5 µM
IC50 ([5]; Homo sapiens, CCRF-CEM): > 250 µM
EC50 ([6]; Human immunodeficiency virus 1): 2.5 µM
IC50 [7]: > 250 µM

COC(=O)[C@@H]1NC(=O)C2NC(=O)C(NC(=O)C(N)c3cc(Oc4ccc(CC(NC(=O)OCc5ccccc5)C(=O)O)cc4Cl)c(O)c(c3)Oc3ccc(cc3Cl)C2O)c2ccc(O)c(c2)-c2c1cc(O)c(CNC1C3CC4CC(C3)CC1C4)c2O (stereo partly specified)
MIC [1]: > 100 µM
IC50 [2]: 181 µM
EC50 ([3]; Mus musculus, C3H/3T3): 39 µM
EC50 ([4]; Human immunodeficiency virus 2): 37 µM
IC50 ([5]; Homo sapiens, CCRF-CEM): > 250 µM
EC50 ([6]; Human immunodeficiency virus 1): 17 µM
IC50 [7]: > 250 µM

CCCCc1ccc(CNCc2c(O)cc3c(c2O)-c2cc(ccc2O)C2NC(=O)C4NC(=O)C5NC(=O)C(Cc6ccc(c(Cl)c6)Oc6cc4cc(c6O)Oc4ccc(cc4Cl)C(O)C(NC2=O)C(=O)N[C@H]3C(=O)NC)NC(=O)C(NC(=O)OC(C)(C)C)c2ccc(O)c(c2)Oc2cc(O)cc5c2)cc1 (stereo partly specified)
MIC [1]: 20 µM (≈ 29.7 µg/mL)
IC50 [2]: 70 µM
EC50 ([3]; Mus musculus, C3H/3T3): > 4 µM
EC50 ([4]; Human immunodeficiency virus 2): 12 µM
IC50 ([5]; Homo sapiens, CCRF-CEM): > 100 µM
EC50 ([6]; Human immunodeficiency virus 1): 6 µM
IC50 [7]: > 100 µM

Source: ChEMBL document CHEMBL1145814, “Antiretroviral activity of semisynthetic derivatives of glycopeptide antibiotics” (J Med Chem, 2003)
